Each block holds one compound with its values, some of them ahead of it.
Assays:
[1] = tested on: MT4; test: Inhibition of cytopathic effect of HIV-1 strain RF in MT-4 cell culture; assay type: functional, cell-based; details: Homo sapiens
Procedure, shortened: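 MT-4 cells at 10^6 cells/mL in RPMI 1640 were infected with HIV-1 RF at moi 2×10^-3 (5×10^4 cells/well). Compound in Me2SO was diluted in 10-fold steps from 100 to 0.01 μg/mL. Cells were kept 7 days at 37 °C, 5% CO2, then given MTT for 60 min. Acidified 2-propanol was added and A540 read. EC50 for 50% inhibition of formazan conversion is the mean of duplicates; toxicity was assayed at the same concentrations.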

[2] = tested on: Human immunodeficiency virus 1; test: Inhibitory effects on HIV-1 induced syncytium formation in C8166 cells; assay type: functional, organism-based; details: Human immunodeficiency virus 1, C8166
Procedure, shortened: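 C8166 cells were infected with HIV-1 RF at moi 1×10^-3 and plated at 10^5 cells/well. Compound in Me2SO was serially diluted in RPMI 1640 from 50 to 0.05 μg/mL. Cells were kept 3–4 days at 37 °C, 5% CO2, and checked daily for syncytia. Syncytia were scored against untreated infected controls, and EC50 was calculated as 50% reduction of cytopathic effect.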

[3] = biological target: Human immunodeficiency virus type 1 protease (Human immunodeficiency virus 1, UniProt Q72874); test: Inhibitory activity against HIV-1 Protease
Procedure, shortened: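 Buffer: 20 mM MES pH 6.0, 2 M NaCl, 5 mM DTT, 2 mM EDTA. Compounds in 25% Me2SO over a concentration range. Incubated 60 min at 37 °C with shaking, then filtered; released radioactivity counted by scintillation. IC50 from duplicate means, standardized to a reference-compound control.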

EC50 [2]: 60 nM
SMILES: CC1(C)S[C@H]([C@H](NC(=O)Cc2ccccc2)C(=O)NCc2ccccc2)N[C@H]1C(=O)NCCNC(=O)[C@@H]1N[C@@H]([C@H](NC(=O)Cc2ccccc2)C(=O)NCc2ccccc2)SC1(C)C
EC50 [1]: 290 nM

SMILES: CCNC(=O)[C@@H](NC(=O)CCc1ccccc1)[C@@H]1N[C@@H](C(=O)NCCNC(=O)[C@@H]2N[C@@H]([C@H](NC(=O)CCc3ccccc3)C(=O)NCC)SC2(C)C)C(C)(C)S1
EC50 [1]: 3900 nM
EC50 [2]: 60 nM
IC50 [3]: 2.4 nM

SMILES: COC(=O)[C@@H](NC(=O)Cc1ccccc1)[C@@H]1N[C@@H](C(=O)NCCNC(=O)[C@@H]2N[C@@H]([C@H](NC(=O)Cc3ccccc3)C(=O)OC)SC2(C)C)C(C)(C)S1
EC50 [1]: > 100000 nM

SMILES: CCNC(=O)[C@@H](NC(=O)CC(C)C)[C@@H]1N[C@@H](C(=O)NCCNC(=O)[C@@H]2N[C@@H]([C@H](NC(=O)CC(C)C)C(=O)NCC)SC2(C)C)C(C)(C)S1
EC50 [1]: > 100000 nM
IC50 [3]: 8.7 nM

SMILES: CC1(C)S[C@H]([C@H](NC(=O)Cc2ccccc2)C(N)=O)N[C@H]1C(=O)NCCNC(=O)[C@@H]1N[C@@H]([C@H](NC(=O)Cc2ccccc2)C(N)=O)SC1(C)C
EC50 [1]: > 100000 nM

SMILES: CC1(C)S[C@H]([C@H](NC(=O)Cc2ccccc2)C(=O)NCc2ccccn2)N[C@H]1C(=O)NCCNC(=O)[C@@H]1N[C@@H]([C@H](NC(=O)Cc2ccccc2)C(=O)NCc2ccccn2)SC1(C)C
EC50 [1]: 80000 nM
IC50 [3]: 11 nM

SMILES: CC1(C)S[C@H]([C@H](NC(=O)Cc2ccccn2)C(=O)NCc2ccc(Cl)cc2)N[C@H]1C(=O)NCCNC(=O)[C@@H]1N[C@@H]([C@H](NC(=O)Cc2ccccn2)C(=O)NCc2ccc(Cl)cc2)SC1(C)C
EC50 [1]: 1900 nM
IC50 [3]: 7.5 nM

SMILES: CCNC(=O)[C@@H](NC(=O)c1ccccc1Cc1ccccc1)[C@@H]1N[C@@H](C(=O)NCCNC(=O)[C@@H]2N[C@@H]([C@H](NC(=O)c3ccccc3Cc3ccccc3)C(=O)NCC)SC2(C)C)C(C)(C)S1
EC50 [1]: > 100000 nM
IC50 [3]: 72 nM

SMILES: CC1(C)S[C@H]([C@H](NC(=O)Cc2ccccc2)C(=O)OCc2ccccc2)N[C@H]1C(=O)NCCNC(=O)[C@@H]1N[C@@H]([C@H](NC(=O)Cc2ccccc2)C(=O)OCc2ccccc2)SC1(C)C
EC50 [1]: > 100000 nM
IC50 [3]: 75 nM

SMILES: CCNC(=O)[C@@H](NC(=O)/C=C\c1ccccc1)[C@@H]1N[C@@H](C(=O)NCCNC(=O)[C@@H]2N[C@@H]([C@H](NC(=O)/C=C\c3ccccc3)C(=O)NCC)SC2(C)C)C(C)(C)S1
EC50 [1]: 3200 nM
IC50 [3]: 2.9 nM

SMILES: CCNC(=O)[C@@H](NC(=O)c1ccccc1Oc1ccccc1)[C@@H]1N[C@@H](C(=O)NCCNC(=O)[C@@H]2N[C@@H]([C@H](NC(=O)c3ccccc3Oc3ccccc3)C(=O)NCC)SC2(C)C)C(C)(C)S1
EC50 [1]: > 100000 nM
IC50 [3]: 160 nM

SMILES: CC(C)(C)OC(=O)CNC(=O)[C@@H](NC(=O)Cc1ccccc1)[C@@H]1N[C@@H](C(=O)NCCNC(=O)[C@@H]2N[C@@H]([C@H](NC(=O)Cc3ccccc3)C(=O)NCC(=O)OC(C)(C)C)SC2(C)C)C(C)(C)S1
EC50 [1]: 2700 nM
IC50 [3]: 21 nM

SMILES: CC1(C)S[C@H](CNC(=O)Cc2ccccc2)N[C@H]1C(=O)NCCNC(=O)[C@@H]1N[C@@H](CNC(=O)Cc2ccccc2)SC1(C)C
IC50 [3]: 7800 nM

IC50 [3]: > 12000 nM
SMILES: CCNC(=O)[C@@H](NC(=O)Cc1ccc(O)cc1)[C@@H]1N[C@@H](C(=O)NCCNC(=O)[C@@H]2N[C@@H]([C@H](NC(=O)Cc3ccc(O)cc3)C(=O)NCC)SC2(C)C)C(C)(C)S1

SMILES: CC1(C)S[C@H]([C@@H](CO)NC(=O)Cc2ccccc2)N[C@H]1C(=O)NCCNC(=O)[C@@H]1N[C@@H]([C@@H](CO)NC(=O)Cc2ccccc2)SC1(C)C
EC50 [1]: > 100000 nM
IC50 [3]: 140 nM

SMILES: CC1(C)S[C@H]([C@H](NC(=O)Cc2ccccc2)C(=O)NCC(=O)O)N[C@H]1C(=O)NCCNC(=O)[C@@H]1N[C@@H]([C@H](NC(=O)Cc2ccccc2)C(=O)NCC(=O)O)SC1(C)C
EC50 [1]: > 100000 nM
IC50 [3]: 39 nM

SMILES: CCNC(=O)[C@@H](NC(=O)Cc1cccs1)[C@@H]1N[C@@H](C(=O)NCCNC(=O)[C@@H]2N[C@@H]([C@H](NC(=O)Cc3cccs3)C(=O)NCC)SC2(C)C)C(C)(C)S1
EC50 [1]: 27000 nM
EC50 [2]: 5200 nM
IC50 [3]: 15 nM

EC50 [2]: 0.6 nM
SMILES: CC(C)(C)NC(=O)[C@@H]1C[C@@H]2CCCC[C@@H]2CN1C[C@@H](O)[C@H](Cc1ccccc1)NC(=O)[C@H](CC(N)=O)NC(=O)c1ccc2ccccc2n1
EC50 [1]: 4 nM

SMILES: CCNC(=O)[C@@H](NC(=O)Cc1ccccc1)[C@@H]1N[C@@H](C(=O)NCCNC(=O)[C@@H]2N[C@@H]([C@H](NC(=O)Cc3ccccc3)C(=O)NCC)SC2(C)C)C(C)(C)S1
IC50 [3]: 1300 nM

SMILES: CC(C)(C)OC(=O)CNC(=O)[C@@H](NC(=O)c1ccccc1-c1ccccc1)[C@@H]1N[C@@H](C(=O)NCCNC(=O)[C@@H]2N[C@@H]([C@H](NC(=O)c3ccccc3-c3ccccc3)C(=O)NCC(=O)OC(C)(C)C)SC2(C)C)C(C)(C)S1
EC50 [1]: 1600 nM
IC50 [3]: 4.1 nM

SMILES: CN(Cc1ccccc1)C(=O)[C@@H](NC(=O)Cc1ccccc1)[C@@H]1N[C@@H](C(=O)NCCNC(=O)[C@@H]2N[C@@H]([C@H](NC(=O)Cc3ccccc3)C(=O)N(C)Cc3ccccc3)SC2(C)C)C(C)(C)S1
IC50 [3]: 820 nM

SMILES: CCNC(=O)[C@@H](N)[C@@H]1N[C@@H](C(=O)NCCNC(=O)[C@@H]2N[C@@H]([C@H](N)C(=O)NCC)SC2(C)C)C(C)(C)S1
IC50 [3]: 120000 nM

SMILES: CCNC(=O)[C@@H](NC(=O)c1ccccc1)[C@@H]1N[C@@H](C(=O)NCCNC(=O)[C@@H]2N[C@@H]([C@H](NC(=O)c3ccccc3)C(=O)NCC)SC2(C)C)C(C)(C)S1
IC50 [3]: 390 nM

SMILES: CC1(C)S[C@H]([C@@H](COC(=O)c2ccccc2)NC(=O)Cc2ccccc2)N[C@H]1C(=O)NCCNC(=O)[C@@H]1N[C@@H]([C@@H](COC(=O)c2ccccc2)NC(=O)Cc2ccccc2)SC1(C)C
IC50 [3]: 70 nM

SMILES: CN(C)C(=O)[C@@H](NC(=O)Cc1ccccc1)[C@@H]1N[C@@H](C(=O)NCCNC(=O)[C@@H]2N[C@@H]([C@H](NC(=O)Cc3ccccc3)C(=O)N(C)C)SC2(C)C)C(C)(C)S1
EC50 [1]: 4400 nM
EC50 [2]: 1700 nM
IC50 [3]: 5.2 nM

SMILES: CC1(C)S[C@H]([C@H](NC(=O)Cc2ccccn2)C(=O)NCc2ccccc2)N[C@H]1C(=O)NCCNC(=O)[C@@H]1N[C@@H]([C@H](NC(=O)Cc2ccccn2)C(=O)NCc2ccccc2)SC1(C)C
EC50 [1]: > 10000 nM
IC50 [3]: 0.55 nM

SMILES: CCNC(=O)[C@@H](NC(=O)c1c(-c2ccccc2)noc1C)[C@@H]1N[C@@H](C(=O)NCCNC(=O)[C@@H]2N[C@@H]([C@H](NC(=O)c3c(-c4ccccc4)noc3C)C(=O)NCC)SC2(C)C)C(C)(C)S1
EC50 [1]: 2500 nM
IC50 [3]: 5.4 nM

SMILES: CC1(C)S[C@H]([C@H](NC(=O)Cc2ccccc2)C(=O)N(CCO)CCO)N[C@H]1C(=O)NCCNC(=O)[C@@H]1N[C@@H]([C@H](NC(=O)Cc2ccccc2)C(=O)N(CCO)CCO)SC1(C)C
IC50 [3]: 840 nM

SMILES: CCNC(=O)[C@@H](NC(=O)Cc1ccccc1)[C@@H]1N[C@@H](C(=O)NCCNC(=O)[C@@H]2N[C@@H](CNC(=O)Cc3ccccc3)SC2(C)C)C(C)(C)S1
EC50 [1]: > 100000 nM
IC50 [3]: 35 nM

SMILES: CCNC(=O)[C@@H](NC(=O)Cc1ccccc1)[C@@H]1N[C@@H](C(=O)NCCNC(=O)[C@@H]2NCSC2(C)C)C(C)(C)S1
IC50 [3]: 8800 nM

SMILES: CC1(C)S[C@H]([C@H](NC(=O)Cc2ccccc2)C(=O)NCCO)N[C@H]1C(=O)NCCNC(=O)[C@@H]1N[C@@H]([C@H](NC(=O)Cc2ccccc2)C(=O)NCCO)SC1(C)C
EC50 [1]: > 100000 nM
IC50 [3]: 40 nM

SMILES: CC1(C)S[C@H]([C@H](NC(=O)c2ccccc2-c2ccccc2)C(=O)NCC(=O)O)N[C@H]1C(=O)NCCNC(=O)[C@@H]1N[C@@H]([C@H](NC(=O)c2ccccc2-c2ccccc2)C(=O)NCC(=O)O)SC1(C)C
EC50 [1]: > 100000 nM
IC50 [3]: 39 nM

SMILES: CCNC(=O)[C@@H](NC(=O)c1ccccc1Nc1ccccc1)[C@@H]1N[C@@H](C(=O)NCCNC(=O)[C@@H]2N[C@@H]([C@H](NC(=O)c3ccccc3Nc3ccccc3)C(=O)NCC)SC2(C)C)C(C)(C)S1
IC50 [3]: 4800 nM

SMILES: CCNC(=O)[C@@H](NC(=O)Cc1ccccn1)[C@@H]1N[C@@H](C(=O)NCCNC(=O)[C@@H]2N[C@@H]([C@H](NC(=O)Cc3ccccn3)C(=O)NCC)SC2(C)C)C(C)(C)S1
EC50 [1]: > 100000 nM
IC50 [3]: 19 nM

SMILES: CC1(C)S[C@H]([C@H](NC(=O)Cc2ccccc2)C(=O)NCC(F)(F)F)N[C@H]1C(=O)NCCNC(=O)[C@@H]1N[C@@H]([C@H](NC(=O)Cc2ccccc2)C(=O)NCC(F)(F)F)SC1(C)C
EC50 [1]: 280 nM
EC50 [2]: 220 nM
IC50 [3]: 4.4 nM

SMILES: CC1(C)S[C@H]([C@H](NC(=O)c2ccccc2-c2ccccc2)C(=O)NCc2ccccc2)N[C@H]1C(=O)NCCNC(=O)[C@@H]1N[C@@H]([C@H](NC(=O)c2ccccc2-c2ccccc2)C(=O)NCc2ccccc2)SC1(C)C
EC50 [1]: 110 nM
EC50 [2]: 130 nM
IC50 [3]: 7.5 nM

SMILES: CCNC(=O)[C@@H](NC(=O)Cc1ccc2ccccc2c1)[C@@H]1N[C@@H](C(=O)NCCNC(=O)[C@@H]2N[C@@H]([C@H](NC(=O)Cc3ccc4ccccc4c3)C(=O)NCC)SC2(C)C)C(C)(C)S1
IC50 [3]: 820 nM

SMILES: Cc1cn([C@H]2C[C@H](N=[N+]=[N-])[C@@H](CO)O2)c(=O)[nH]c1=O [ZIDOVUDINE]
EC50 [1]: 20 nM
EC50 [2]: 30 nM

Source: ChEMBL document CHEMBL1126854, “A series of penicillin derived C2-symmetric inhibitors of HIV-1 proteinase: synthesis, mode of interaction, and structure-activity relationships” (J Med Chem, 1993)
